Results taken from ChEMBL document CHEMBL1158122, “Anti-inflammatory, anti-tumor-promoting, and cytotoxic activities of constituents of marigold (Calendula officinalis) flowers” (J Nat Prod, 2006).

How the values were obtained:
[1] = Cytotoxicity against human Raji cells assessed as cell viability at 10 molar ratio; type: cell-based; conditions: read-out: Activity
Outline: (§1)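 Raji cells were treated with 32 pmol TPA to induce EBV early antigen activation. The test agent was added at 10, 100, 500 or 1000 mol ratio relative to TPA, and Raji cell viability was measured alongside EA activation.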

COLO 205 = assay: Cytotoxicity against human COLO205 cells after 48 hrs by SRB assay; type: functional; conditions: COLO 205, 48 h
NCI-H226 = assay: Cytotoxicity against human NCI-H226 cells after 48 hrs by SRB assay; type: functional; conditions: NCI-H226, 48 h
NCI-H522 = assay: Cytotoxicity against human NCI-H522 cells after 48 hrs by SRB assay; type: functional; conditions: NCI-H522, 48 h
HOP-92 = assay: Cytotoxicity against human HOP-92 cells after 48 hrs by SRB assay; type: functional; conditions: HOP-92, 48 h
[2] = Cytotoxicity against human SK MEL28 cells after 48 hrs by SRB assay; type: functional; conditions: SK-MEL-28, 48 h
PC-3 = assay: Cytotoxicity against human PC-3 cells after 48 hrs by SRB assay; type: functional; conditions: PC-3, 48 h
NCI/ADR-RES = assay: Cytotoxicity against human NCI/ADR-RES cells after 48 hrs by SRB assay; type: functional
HCT-15 = assay: Cytotoxicity against human HCT-15 cells after 48 hrs by SRB assay; type: functional; conditions: HCT-15, 48 h
Mus musculus = assay: Antiinflammatory activity against TPA-induced ear edema in mouse; type: functional
Outline: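 Specific-pathogen-free female ICR mice were housed five per cage at 24 ± 2 °C. Inflammation was induced on the ear with TPA at 1 µg/ear, and the test agent was applied per ear. Ear edema inhibition was expressed as ID50 in mg per ear.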

Raji [3] = assay: Inhibition of TPA-induced EBV-early antigen activation in human Raji cells at 100 molar ratio relative to TPA; type: cell-based; parameters: scale not given: the % may be the effect or the level left; conditions: human gammaherpesvirus 4
[4] = Cytotoxicity against human Raji cells assessed as cell viability at 1000 molar ratio; type: cell-based; conditions: read-out: Activity; outline: as §1
HL-60 = assay: Cytotoxicity against human HL-60 cells after 48 hrs by SRB assay; type: functional; conditions: HL-60, 48 h
MCF7 = assay: Cytotoxicity against human MCF7 cells after 48 hrs by SRB assay; type: functional; conditions: MCF7, 48 h
T47D = assay: Cytotoxicity against human T47D cells after 48 hrs by SRB assay; type: functional
Outline: (§2)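 Tested in the NCI panel of 60 human tumour cell lines covering lung, colon, melanoma, renal, ovarian, breast and leukaemia. At least five concentrations were run in 10-fold dilutions starting from 10^-4 M. Exposure was continuous for 48 h. Growth or viability was estimated by sulforhodamine B protein staining, and GI50 values were reported.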

MOLT-4 = assay: Cytotoxicity against human MOLT-4 cells after 48 hrs by SRB assay; type: functional; conditions: MOLT-4, 48 h
HCC 2998 = assay: Cytotoxicity against human HCC2998 cells after 48 hrs by SRB assay; type: functional; conditions: HCC 2998, 48 h
ACHN = assay: Cytotoxicity against human ACHN cells after 48 hrs by SRB assay; type: functional
TK-10 = assay: Cytotoxicity against human TK-10 cells after 48 hrs by SRB assay; type: functional; conditions: TK-10, 48 h; outline: as §2
IGROV-1 = assay: Cytotoxicity against human IGROV1 cells after 48 hrs by SRB assay; type: functional; conditions: IGROV-1, 48 h
OVCAR-3 = assay: Cytotoxicity against human OVCAR-3 cells after 48 hrs by SRB assay; type: functional; conditions: OVCAR-3, 48 h
[5] = Cytotoxicity against human Hs 578T cells after 48 hrs by SRB assay; type: functional
UACC-62 = assay: Cytotoxicity against human UACC-62 cells after 48 hrs by SRB assay; type: functional; conditions: UACC-62, 48 h; outline: as §2
KM12 = assay: Cytotoxicity against human KM12 cells after 48 hrs by SRB assay; type: functional; conditions: KM12, 48 h
OVCAR-5 = assay: Cytotoxicity against human OVCAR5 cells after 48 hrs by SRB assay; type: functional; conditions: OVCAR-5, 48 h
EKVX = assay: Cytotoxicity against human EKVX cells after 48 hrs by SRB assay; type: functional
SW-620 = assay: Cytotoxicity against human SW620 cells after 48 hrs by SRB assay; type: functional; conditions: SW-620, 48 h
OVCAR-8 = assay: Cytotoxicity against human OVCAR8 cells after 48 hrs by SRB assay; type: functional; conditions: OVCAR-8, 48 h
[6] = Cytotoxicity against human Raji cells assessed as cell viability at 100 molar ratio; type: cell-based; conditions: read-out: Activity; outline: as §1
SN12C = assay: Cytotoxicity against human SN12C cells after 48 hrs by SRB assay; type: functional
RXF 393 = assay: Cytotoxicity against human […] cells after 48 hrs by SRB assay; type: functional; conditions: RXF 393, 48 h
LOX IMVI = assay: Cytotoxicity against human LOX IMVI cells after 48 hrs by SRB assay; type: functional
NCI-H322M = assay: Cytotoxicity against human NCI-H322M cells after 48 hrs by SRB assay; type: functional
UO-31 = assay: Cytotoxicity against human UO-31 cells after 48 hrs by SRB assay; type: functional; conditions: UO-31, 48 h; outline: as §2
SK-MEL-5 = assay: Cytotoxicity against human SK-MEL-5 cells after 48 hrs by SRB assay; type: functional; conditions: SK-MEL-5, 48 h
SK-MEL-2 = assay: Cytotoxicity against human SK-MEL-2 cells after 48 hrs by SRB assay; type: functional; conditions: SK-MEL-2, 48 h
SNB-19 = assay: Cytotoxicity against human SNB-19 cells after 48 hrs by SRB assay; type: functional; conditions: SNB-19, 48 h
786-0 = assay: Cytotoxicity against human 786-0 cells after 48 hrs by SRB assay; type: functional; conditions: 786-0, 48 h
Raji [7] = assay: Inhibition of TPA-induced EBV-early antigen activation in human Raji cells at 1000 molar ratio relative to TPA; type: cell-based; parameters: scale not given: the % may be the effect or the level left; conditions: human gammaherpesvirus 4
Malme-3M = assay: Cytotoxicity against human MALME-3M cells after 48 hrs by SRB assay; type: functional
K562 = assay: Cytotoxicity against human K-562 cells after 48 hrs by SRB assay; type: functional; conditions: K562, 48 h
A549 = assay: Cytotoxicity against human A549 cells after 48 hrs by SRB assay; type: functional; conditions: A549, 48 h
MDA-MB-231 = assay: Cytotoxicity against human MDA-MB-231 cells after 48 hrs by SRB assay; type: functional; conditions: MDA-MB-231, 48 h
CAKI-1 = assay: Cytotoxicity against human Caki-1 cells after 48 hrs by SRB assay; type: functional; conditions: CAKI-1, 48 h
[8] = Cytotoxicity against human Raji cells assessed as cell viability at 500 molar ratio; type: cell-based; conditions: read-out: Activity; outline: as §1
[9] = Cytotoxicity against human HCT 116 cells after 48 hrs by SRB assay; type: functional; conditions: HCT-116, 48 h
HOP-62 = assay: Cytotoxicity against human HOP-62 cells after 48 hrs by SRB assay; type: functional; conditions: HOP-62, 48 h
NCI-H23 = assay: Cytotoxicity against human NCI-H23 cells after 48 hrs by SRB assay; type: functional; conditions: NCI-H23, 48 h
MDA-MB-435 = assay: Cytotoxicity against human MDA-MB-435 cells after 48 hrs by SRB assay; type: functional; conditions: MDA-MB-435, 48 h
NCI-H460 = assay: Cytotoxicity against human NCI-H460 cells after 48 hrs by SRB assay; type: functional; conditions: NCI-H460, 48 h
BT-549 = assay: Cytotoxicity against human BT-549 cells after 48 hrs by SRB assay; type: functional; conditions: BT-549, 48 h
HT-29 = assay: Cytotoxicity against human HT-29 cells after 48 hrs by SRB assay; type: functional; conditions: HT-29, 48 h
UACC-257 = assay: Cytotoxicity against human UACC-257 cells after 48 hrs by SRB assay; type: functional; conditions: UACC-257, 48 h; outline: as §2
SF-268 = assay: Cytotoxicity against human SF-268 cells after 48 hrs by SRB assay; type: functional; conditions: SF-268, 48 h
Raji [10] = assay: Inhibition of TPA-induced EBV-early antigen activation in human Raji cells at 10 molar ratio relative to TPA; type: cell-based; parameters: scale not given: the % may be the effect or the level left; conditions: human gammaherpesvirus 4
Raji [11] = assay: Inhibition of TPA-induced EBV-early antigen activation in human Raji cells at 500 molar ratio relative to TPA; type: cell-based; parameters: scale not given: the % may be the effect or the level left; conditions: human gammaherpesvirus 4
SF-295 = assay: Cytotoxicity against human SF-295 cells after 48 hrs by SRB assay; type: functional; conditions: SF-295, 48 h
[12] = Inhibition of TPA-induced EBV-early antigen activation in human Raji cells relative to TPA; type: cell-based, human gammaherpesvirus 4

What does the source list for CCCCOC(=O)[C@H]1O[C@@H](O[C@H]2CC[C@]3(C)[C@H]4CC=C5[C@@H]6CC(C)(C)CC[C@]6(C(=O)O)CC[C@@]5(C)[C@]4(C)CC[C@H]3C2(C)C)[C@H](O[C@@H]2O[C@H](CO)[C@@H](O)[C@H](O)[C@H]2O)[C@@H](O[C@@H]2O[C@H](CO)[C@H](O)[C@H](O)[C@H]2O)[C@@H]1O?
viability at 10 molar ratio [1]: > 80%; GI50 (COLO 205): 20.1 µM; GI50 (NCI-H226): 29.2 µM; GI50 (NCI-H522): 43.9 µM; GI50 (HOP-92): 33.2 µM; GI50 [2]: 26.7 µM; GI50 (PC-3): 34.7 µM; GI50 (NCI/ADR-RES): 74 µM; GI50 (HCT-15): 20.9 µM; ID50 (Mus musculus): 0.06 mg; Activity (Raji [3]): 71%; viability at 1000 molar ratio [4]: 70%; GI50 (HL-60): 22.3 µM; GI50 (MCF7): 38.4 µM; GI50 (T47D): 48 µM; GI50 (MOLT-4): 7.77 µM; GI50 (HCC 2998): 21.8 µM; GI50 (ACHN): 20.6 µM; GI50 (TK-10): 33.3 µM; GI50 (IGROV-1): > 100 µM; GI50 (OVCAR-3): > 100 µM; GI50 [5]: 38 µM; GI50 (UACC-62): 20.9 µM; GI50 (KM12): 30.8 µM; GI50 (OVCAR-5): 28.8 µM; GI50 (EKVX): 24.4 µM; GI50 (SW-620): 36.6 µM; GI50 (OVCAR-8): 66.8 µM; viability at 100 molar ratio [6]: > 80%; GI50 (SN12C): 21.8 µM; GI50 (RXF 393): 58.5 µM; GI50 (LOX IMVI): 18 µM; GI50 (NCI-H322M): 19 µM; GI50 (UO-31): 49.2 µM; GI50 (SK-MEL-5): 33.1 µM; GI50 (SK-MEL-2): 40.9 µM; GI50 (SNB-19): 22.5 µM; GI50 (786-0): 26.2 µM; Activity (Raji [7]): 11%; GI50 (Malme-3M): 17.8 µM; GI50 (K562): 23.2 µM; GI50 (A549): 34.1 µM; GI50 (MDA-MB-231): 14.5 µM; GI50 (CAKI-1): 33.4 µM; viability at 500 molar ratio [8]: > 80%; GI50 [9]: 20.6 µM; GI50 (HOP-62): 19.4 µM; GI50 (NCI-H23): 22.8 µM; GI50 (MDA-MB-435): 30.6 µM; GI50 (NCI-H460): 33.3 µM; GI50 (BT-549): 21.5 µM; GI50 (HT-29): 34.2 µM; GI50 (UACC-257): 26.2 µM; GI50 (SF-268): 27.7 µM; Activity (Raji [10]): 100%; Activity (Raji [11]): 49.3%; GI50 (SF-295): 26 µM; IC50 [12]: 473 molar ratio
